# Assays:
# [1] = molecular target: T1, Neuropeptide S receptor (Homo sapiens, UniProt Q6W5P4); assay: Antagonist activity at human recombinant NPS receptor expressed in CHOK1 cells assessed as inhibition of NPS-induced calcium mobilization by FLIPR assay; assay type: functional, cell-based, CHO-K1
# T1 sequence (Q6W5P4 whole entry): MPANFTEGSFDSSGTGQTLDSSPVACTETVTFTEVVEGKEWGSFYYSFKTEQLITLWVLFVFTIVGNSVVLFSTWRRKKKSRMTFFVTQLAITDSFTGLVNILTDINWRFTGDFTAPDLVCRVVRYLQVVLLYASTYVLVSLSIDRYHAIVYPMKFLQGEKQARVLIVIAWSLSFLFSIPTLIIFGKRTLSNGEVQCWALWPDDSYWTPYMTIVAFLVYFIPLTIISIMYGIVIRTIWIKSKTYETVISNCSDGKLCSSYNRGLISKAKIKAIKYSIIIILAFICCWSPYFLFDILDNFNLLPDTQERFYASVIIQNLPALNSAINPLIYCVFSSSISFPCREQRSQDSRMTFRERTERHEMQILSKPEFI
# Method in brief: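 Dual-sequence FLIPR Ca2+ mobilization on CHOK1 cells expressing recombinant NPSR, plated 24 h ahead at 15 K cells/well. Cells washed and loaded with Fluo4AM for 1 h at 37 °C, 5% CO2. Inhibition taken relative to NPS-stimulated control wells; IC50 from 4-parameter logistic fits; mean ± S.D. of multiple determinations.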
# [2] = Passive permeability of the compound; assay type: ADME; settings: not told
# [3] = Unbound fraction in rat plasma by ultracentrifugation; assay type: ADME, cell-free
# [4] = molecular target: rat MDR1 (ABCB1, P-glycoprotein) (Rattus norvegicus, UniProt P43245); assay: Permeability of the compound assessed as rat MDR1-mediated directional transport ratio by cell based assay; settings: not told
# Chain of rat MDR1 (ABCB1, P-glycoprotein) (P43245 whole entry): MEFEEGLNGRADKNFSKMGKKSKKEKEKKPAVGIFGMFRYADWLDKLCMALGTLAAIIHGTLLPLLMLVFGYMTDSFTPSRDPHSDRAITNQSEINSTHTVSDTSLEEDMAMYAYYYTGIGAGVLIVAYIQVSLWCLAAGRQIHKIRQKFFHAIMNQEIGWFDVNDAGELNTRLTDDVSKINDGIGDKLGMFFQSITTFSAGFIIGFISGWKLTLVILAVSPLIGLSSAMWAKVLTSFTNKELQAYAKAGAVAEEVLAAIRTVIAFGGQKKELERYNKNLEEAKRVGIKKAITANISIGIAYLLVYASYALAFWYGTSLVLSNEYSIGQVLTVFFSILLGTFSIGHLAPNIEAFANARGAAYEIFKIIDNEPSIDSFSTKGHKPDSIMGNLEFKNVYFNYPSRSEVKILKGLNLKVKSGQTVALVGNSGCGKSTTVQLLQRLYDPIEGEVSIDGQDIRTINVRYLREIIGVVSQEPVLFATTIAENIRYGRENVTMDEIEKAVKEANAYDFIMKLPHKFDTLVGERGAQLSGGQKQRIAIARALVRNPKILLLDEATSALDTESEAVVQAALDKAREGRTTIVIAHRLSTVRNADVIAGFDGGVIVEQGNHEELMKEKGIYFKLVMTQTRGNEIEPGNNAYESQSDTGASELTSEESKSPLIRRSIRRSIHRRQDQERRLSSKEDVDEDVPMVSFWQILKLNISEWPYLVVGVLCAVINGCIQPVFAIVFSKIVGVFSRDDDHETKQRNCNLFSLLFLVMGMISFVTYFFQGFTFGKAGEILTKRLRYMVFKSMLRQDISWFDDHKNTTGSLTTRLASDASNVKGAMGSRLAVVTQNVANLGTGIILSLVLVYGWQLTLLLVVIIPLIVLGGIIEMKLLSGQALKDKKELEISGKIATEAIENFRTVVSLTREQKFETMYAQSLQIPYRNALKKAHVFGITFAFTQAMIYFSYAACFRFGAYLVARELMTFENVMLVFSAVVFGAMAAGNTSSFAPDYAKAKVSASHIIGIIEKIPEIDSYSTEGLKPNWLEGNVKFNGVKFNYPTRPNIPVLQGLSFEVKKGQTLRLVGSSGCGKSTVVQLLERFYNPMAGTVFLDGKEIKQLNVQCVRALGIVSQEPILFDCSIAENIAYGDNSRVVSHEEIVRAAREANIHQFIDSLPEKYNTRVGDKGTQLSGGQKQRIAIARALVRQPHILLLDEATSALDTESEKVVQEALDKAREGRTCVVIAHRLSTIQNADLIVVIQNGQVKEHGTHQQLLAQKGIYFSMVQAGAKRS
# Method in brief: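 Rat MDR1 directional transport ratio, calculated as (B–A)/(A–B). Average of three experiments; interassay variability 20%.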
# [5] = Ratio drug level in CSF to plasma in rat at 75 mg/kg, ip; assay type: ADME, organism-based; design: dose 75 mg/kg, route intraperitoneal
# Method in brief: (§1)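 Compound given to rats at 75 mpk IP as a solution in 25% HPB-cyclodextrin. CSF and plasma sampled at 30 min and 2 h.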
# [6] = AUC (0 to infinity) in rat at 2 mg/kg, po; assay type: ADME, organism-based; design: time infinity, dose 2 mg/kg, route oral; settings: plasma
# [7] = Inhibition of melatonin receptor
# [8] = Inhibition of sodium channel site 2
# [9] = Drug level in rat cerebrospinal fluid at 75 mg/kg, ip after 2 hrs; assay type: ADME, organism-based; design: dose 75 mg/kg, route intraperitoneal; settings: read-out: Drug uptake; method in brief: as §1
# [10] = molecular target: T2, Thromboxane A2 receptor (Homo sapiens, UniProt P21731); assay: Inhibition of thromboxane A2 receptor
# T2 sequence (P21731 whole entry): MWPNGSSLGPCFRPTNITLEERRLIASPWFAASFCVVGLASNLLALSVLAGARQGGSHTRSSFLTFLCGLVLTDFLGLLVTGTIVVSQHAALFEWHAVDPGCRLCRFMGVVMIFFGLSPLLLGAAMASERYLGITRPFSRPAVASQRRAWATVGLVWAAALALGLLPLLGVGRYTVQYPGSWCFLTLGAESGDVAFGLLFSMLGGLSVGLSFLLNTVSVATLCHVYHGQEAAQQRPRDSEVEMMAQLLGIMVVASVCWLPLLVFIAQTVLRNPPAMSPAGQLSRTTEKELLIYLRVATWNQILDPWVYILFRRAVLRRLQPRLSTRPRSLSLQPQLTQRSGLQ
# [11] = Drug level in rat cerebrospinal fluid at 75 mg/kg, ip after 30 mins; assay type: ADME, organism-based; design: dose 75 mg/kg, route intraperitoneal; settings: read-out: Drug uptake; method in brief: as §1
# [12] = Lipophilicity, log D of the compound by HPLC method; assay type: physicochemical
# [13] = AUC (0 to infinity) in rat at 10 mg/kg, po; assay type: ADME, organism-based; design: time infinity, dose 10 mg/kg, route oral; settings: plasma
# [14] = system: Plasma; assay: Unbound free concentration in rat plasma at 30 mg/kg, ip measured after 2 hrs; assay type: ADME, organism-based; design: dose 30 mg/kg, route intraperitoneal; settings: in vivo
# Method in brief: (§2)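 Compound dosed to rats at 30 mpk IP. Plasma levels measured at 30 min, 1 h and 2 h. Unbound exposures obtained by correcting for plasma free fraction.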
# [15] = Drug level in plasma of rat at 30 mg/kg, ip measured after 1 hr; assay type: ADME, organism-based; design: dose 30 mg/kg, route intraperitoneal; method in brief: as §2
# [16] = molecular target: Cannabinoid receptor 1 (Homo sapiens, UniProt P21554); assay: Inhibition of CB1 receptor
# Chain of Cannabinoid receptor 1 (P21554 whole entry): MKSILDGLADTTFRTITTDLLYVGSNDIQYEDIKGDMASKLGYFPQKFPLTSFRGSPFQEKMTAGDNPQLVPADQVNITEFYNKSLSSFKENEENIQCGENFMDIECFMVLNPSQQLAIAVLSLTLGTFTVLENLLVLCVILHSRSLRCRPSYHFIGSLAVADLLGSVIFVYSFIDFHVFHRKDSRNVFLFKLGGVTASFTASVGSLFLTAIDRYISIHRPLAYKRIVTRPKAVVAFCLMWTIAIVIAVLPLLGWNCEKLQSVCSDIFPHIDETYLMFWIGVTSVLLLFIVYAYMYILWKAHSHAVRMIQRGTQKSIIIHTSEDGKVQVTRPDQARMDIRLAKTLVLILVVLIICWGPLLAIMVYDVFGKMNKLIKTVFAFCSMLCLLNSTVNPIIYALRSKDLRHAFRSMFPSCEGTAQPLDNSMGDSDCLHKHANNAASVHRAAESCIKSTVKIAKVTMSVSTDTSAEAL
# [17] = system: Plasma; assay: Unbound free concentration in rat plasma at 30 mg/kg, ip measured after 1 hr; assay type: ADME, organism-based; design: dose 30 mg/kg, route intraperitoneal; settings: in vivo; method in brief: as §2
# [18] = system: Plasma; assay: Unbound free concentration in rat plasma at 30 mg/kg, ip measured after 30 mins; assay type: ADME, organism-based; design: dose 30 mg/kg, route intraperitoneal; settings: in vivo, 0.5 h; method in brief: as §2
# [19] = Drug level in plasma of rat at 30 mg/kg, ip measured after 2 hrs; assay type: ADME, organism-based; design: dose 30 mg/kg, route intraperitoneal; method in brief: as §2
# [20] = Drug level in plasma of rat at 30 mg/kg, ip measured after 30 mins; assay type: ADME, organism-based; design: dose 30 mg/kg, route intraperitoneal; method in brief: as §2
# [21] = Clearance in iv dosed rat; assay type: ADME, organism-based; settings: in vivo
# Method in brief: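 IV clearance in rats measured in cassette dosing experiments.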
# [22] = Lipophilicity, log P of the compound; assay type: physicochemical; settings: octanol/water
smiles,measurement,setting,value
Fc1ccc(C2(CC3CCOCC3)c3ccccc3-c3nccn32)cc1 (configuration not stated),IC50,[1],660 nM
Fc1ccc(C2(Cc3ccccc3)c3ccccc3-c3nccn32)cc1 (configuration not stated),IC50,[1],336 nM
Clc1ccc(C2(Cc3ccccc3)c3ccccc3-c3nccn32)cc1 (configuration not stated),IC50,[1],358 nM
Cc1ccc(C2(Cc3ccccc3)c3ccccc3-c3nccn32)cc1 (configuration not stated),IC50,[1],1320 nM
N#Cc1ccc(C2(Cc3ccccc3)c3ccccc3-c3nccn32)cc1 (configuration not stated),Papp,[2],33 ×10⁻⁶ cm/s
same,fraction unbound,[3],0.17
same,IC50,[1],387 nM
same,efflux ratio,[4],0.9
Brc1cccc(C2(Cc3ccccc3)c3ccccc3-c3nccn32)c1 (configuration not stated),IC50,[1],1730 nM
N#Cc1cccc(C2(Cc3ccccc3)c3ccccc3-c3nccn32)c1 (configuration not stated),IC50,[1],3170 nM
Brc1ccc(C2(Cc3ccccc3)c3ccccc3-c3nccn32)cn1 (configuration not stated),IC50,[1],1500 nM
Brc1ccc(C2(Cc3ccccc3)c3ccccc3-c3nccn32)nc1 (configuration not stated),IC50,[1],2180 nM
N#Cc1ccc(C2(CC3CCOCC3)c3ccccc3-c3nccn32)cc1 (configuration not stated),IC50,[1],635 nM
Clc1ccc(C2(CC3CCOCC3)c3ccccc3-c3nccn32)cc1 (configuration not stated),Papp,[2],31 ×10⁻⁶ cm/s
same,fraction unbound,[3],0.018
same,IC50,[1],134 nM
same,efflux ratio,[4],1.4
Brc1ccc(C2(CC3CCCC3)c3ccccc3-c3nccn32)cn1 (configuration not stated),Papp,[2],25 ×10⁻⁶ cm/s
same,fraction unbound,[3],0.013
same,IC50,[1],851 nM
same,efflux ratio,[4],1.3
N#Cc1ccc(C2(CC3CCCC3)c3ccccc3-c3nccn32)cc1 (configuration not stated),Papp,[2],22 ×10⁻⁶ cm/s
same,fraction unbound,[3],0.011
same,IC50,[1],145 nM
same,efflux ratio,[4],0.6
N#Cc1ccc(C2(CC3CCCCC3)c3ccccc3-c3nccn32)cc1 (configuration not stated),Papp,[2],17 ×10⁻⁶ cm/s
same,IC50,[1],114 nM
same,efflux ratio,[4],1.6
COc1ccc2c(c1)C(CC1CCOCC1)(c1ccc(Cl)cc1)n1ccnc1-2 (configuration not stated),Ratio,[5],1%
same,AUC(0-inf),[6],0.114 µM·h
same,IC50,[7],1300 nM
same,IC50,[8],4000 nM
same,fraction unbound,[3],0.016
same,IC50,[1],82 nM
same,concentration at 2 h,[9],153 nM
same,efflux ratio,[4],1.3
same,IC50,[10],7000 nM
same,concentration at 0.5 h,[11],594 nM
same,logD,[12],3.2
COc1cccc2c1C(CC1CCOCC1)(c1ccc(Cl)cc1)n1ccnc1-2 (configuration not stated),fraction unbound,[3],0.008
same,IC50,[1],46 nM
same,AUC(0-inf),[13],0.425 µM·h
COc1ccc2c(c1)C(CCC(=O)N1[C@H](C)CC[C@@H]1C)(c1ccc(Cl)cc1)n1ccnc1-2 (some centres not stated),AUC(0-inf),[6],0.115 µM·h
same,fraction unbound,[3],0.007
same,IC50,[1],50 nM
same,efflux ratio,[4],2.2
CCN(CC)C(=O)CCC1(c2ccc(Cl)cc2)c2c(OC)cccc2-c2nccn21 (configuration not stated),Cp(f),[14],39 nM
same,concentration at 1 h,[15],5100 nM
same,IC50,[16],6000 nM
same,Cp(f),[17],66 nM
same,fraction unbound,[3],0.013
same,Cp(f),[18],101 nM
same,IC50,[1],43 nM
same,concentration at 2 h,[19],3000 nM
same,efflux ratio,[4],2.9
same,AUC(0-inf),[13],1.15 µM·h
same,concentration at 0.5 h,[20],7800 nM
Brc1ccc(C2(Cc3ccccc3)c3cccnc3-c3nccn32)cc1 (configuration not stated),IC50,[1],1460 nM
CCC1CCCCN1C(=O)CCC1(c2ccc(Cl)cc2)c2ccccc2-c2nccn21 (mixture of isomers),fraction unbound,[3],0.011
same,IC50,[1],131 nM
same,clearance,[21],20 mL/min/kg
same,efflux ratio,[4],1.6
CC(C1CCN(C(=O)CCC2(c3ccc(Cl)cc3)c3ccccc3-c3nccn32)CC1)N1CCCC1 (mixture of isomers),fraction unbound,[3],0.081
same,IC50,[1],126 nM
same,clearance,[21],38 mL/min/kg
same,efflux ratio,[4],34.2
O=C(CCC1(c2ccc(Cl)cc2)c2ccccc2-c2nccn21)N1C2CCCC1CC2 (mixture of isomers),fraction unbound,[3],0.006
same,IC50,[1],95 nM
same,clearance,[21],34 mL/min/kg
same,efflux ratio,[4],1.7
C[C@@H]1CC[C@H](C)N1C(=O)CCC1(c2ccc(Cl)cc2)c2ccccc2-c2nccn21 (mixture of isomers),fraction unbound,[3],0.006
same,IC50,[1],92 nM
same,clearance,[21],36 mL/min/kg
same,efflux ratio,[4],1.5
CC(C1CCN(C(=O)CCC2(c3ccc(Cl)cc3)c3ccccc3-c3nccn32)CC1)N1CCC(F)(F)C1 (mixture of isomers),fraction unbound,[3],0.029
same,IC50,[1],239 nM
same,clearance,[21],38 mL/min/kg
same,efflux ratio,[4],2
Brc1ccc(C2(Cc3ccccc3)c3ccccc3-c3nccn32)cc1 (racemic),IC50,[1],380 nM
N#Cc1ccccc1CC1(c2ccc(Br)cc2)c2ccccc2-c2nccn21 (racemic),Papp,[2],17 ×10⁻⁶ cm/s
same,fraction unbound,[3],< 0.01
same,IC50,[1],369 nM
same,efflux ratio,[4],1.7
Brc1ccc(C2(Cc3cccnc3)c3ccccc3-c3nccn32)cc1 (racemic),Papp,[2],31 ×10⁻⁶ cm/s
same,fraction unbound,[3],0.021
same,IC50,[1],351 nM
same,efflux ratio,[4],2.1
Brc1ccc(C2(CC3CCCCC3)c3ccccc3-c3nccn32)cc1 (racemic),IC50,[1],254 nM
Brc1ccc(C2(CC3CCCC3)c3ccccc3-c3nccn32)cc1 (racemic),IC50,[1],321 nM
Brc1ccc(C2(CC3CCOCC3)c3ccccc3-c3nccn32)cc1 (racemic),Papp,[2],31 ×10⁻⁶ cm/s
same,fraction unbound,[3],0.19
same,IC50,[1],92 nM
same,clearance,[21],48 mL/min/kg
same,efflux ratio,[4],1.2
Brc1ccc(C2(CCC3CCOCC3)c3ccccc3-c3nccn32)cc1 (racemic),IC50,[1],154 nM
CC(C)N(C(=O)CCC1(c2ccc(Cl)cc2)c2ccccc2-c2nccn21)C(C)C (racemic),fraction unbound,[3],0.008
same,IC50,[1],96 nM
same,clearance,[21],26 mL/min/kg
same,efflux ratio,[4],1.4
CCN(C(=O)CCC1(c2ccc(Cl)cc2)c2ccccc2-c2nccn21)C(C)C (racemic),fraction unbound,[3],0.007
same,IC50,[1],138 nM
same,clearance,[21],31 mL/min/kg
same,efflux ratio,[4],2.3
CCN(CC)C(=O)CCC1(c2ccc(Cl)cc2)c2ccccc2-c2nccn21 (racemic),clearance,[21],38 mL/min/kg
same,AUC(0-inf),[13],0.18 µM·h
"CCN(CC)C(=O)CCC1(c2ccc(Cl)cc2)c2ccccc2-c2nccn21 (single isomer, unassigned)",fraction unbound,[3],0.022
same,IC50,[1],90 nM
same,efflux ratio,[4],2.1
Brc1ccc(C2(Cc3ccccc3)c3ccccc3-c3nccn32)cc1 (stereo in doubt; 2),Papp,[2],10 ×10⁻⁶ cm/s
same,logP,[22],> 3.8
same,fraction unbound,[3],0.01
same,IC50,[1],163 nM

# Reference: ChEMBL document CHEMBL1800075, “Tricyclic imidazole antagonists of the Neuropeptide S Receptor” (Bioorg Med Chem Lett, 2010)
